NLRP3 yeast inh: NALP3 inflammasome inhibitors in reconstituted yeast, primary screen, luminescence, uHTS; Yeast reconstituted NLRP3/ASC/caspase-1, beta-gal luminescence, 24 h; inhibition, % at 10 µM; hit rate 0.39% among 330,000; AID 2825, 2010;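 active = inhibition of 50% or more; inactive = inhibition below 50%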;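 note: plate controls were induced DMSO wells for no effect and uninduced yeast grown without galactose for full effect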
MC4R antagonist: MC4R antagonists of cAMP signaling, primary screen, cell-based, TR-FRET, antagonist arm of biased-ligand search; MC4R-expressing cells, MTII-stimulated cAMP, LANCE TR-FRET; AID 540295, 2011; hit rate 0.48% among 360,000; Melanocortin receptor 4 (Homo sapiens), P32245; inhibition, % at 6.5 µM;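 active = inhibition above its plate's cutoff, the mean of tested wells on that plate plus 3 SD, cut at about 29% in these data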;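 note: 0% = Melanotan II alone and 100% = Melanotan II plus saturating MCL0020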
Target sequence (P32245 whole entry, looked up): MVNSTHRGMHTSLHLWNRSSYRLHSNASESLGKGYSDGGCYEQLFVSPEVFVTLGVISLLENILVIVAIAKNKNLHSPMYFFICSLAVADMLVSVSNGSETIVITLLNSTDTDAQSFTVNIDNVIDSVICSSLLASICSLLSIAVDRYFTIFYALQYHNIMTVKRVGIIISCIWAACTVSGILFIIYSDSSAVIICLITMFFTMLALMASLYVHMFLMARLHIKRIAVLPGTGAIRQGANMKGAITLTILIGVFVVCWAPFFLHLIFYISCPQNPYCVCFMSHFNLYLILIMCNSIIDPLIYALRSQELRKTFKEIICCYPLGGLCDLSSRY
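Test system: U2OS cells stably expressing human melanocortin 4 receptor (MC4R); also added: Melanotan II challenge; compound: 6.5 µM single dose; timing: 30-min compound preincubation, 1-h Melanotan II challenge, 1-h detection, room temperature; signal: Eu-cAMP/anti-cAMP TR-FRET, emission 671 nm; repeats: one well per compound, no replicates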
MC4R ag barr: MC4R agonists recruiting beta-arrestin, primary screen, cell-based, luminescence, agonist arm of biased-ligand search | hit rate 0.98% among 360,000 | Melanocortin receptor 4 (Homo sapiens), P32245 | AID 540308, 2011 | U2OS MC4R beta-arrestin complementation; percent of melanotan II response, DMSO zero | activation, % at 8.9 µM;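 active = activation above a per-plate cutoff, the mean activation of sample wells on that plate plus 3 SD, cut at about 8% in these data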
NALP1 yeast inh: NALP1 inflammasome inhibitors in reconstituted yeast, colorimetric, S. cerevisiae, triplicate retest | S. cerevisiae NALP1/ASC/caspase-1 growth, X-gal OD620, 72 h | inhibition, % at 10 µM | hit rate 0.61% among 280,000 | AID 2071, 2009; in the data active = inhibition mostly above about 24%, no sharp cut-off; inactive = mostly below about 32%
A1 inh: caspase 3/7 activation in MEF A1-2A-BIM cells, primary screen, A1 inhibitor project, cell-based, luminescence, HTS; Caspase-Glo 3/7 luminescence, 3 h; percent of clofoctol response, vehicle zero; caspase activation, % (no concentration beside the values); hit rate 0.066% among 330,000;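 active = over half of replicate activation scores above 10%, or exactly half above 10 with the replicate mean above 10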
Tb MetRS inh: T. brucei MetRS inhibitors, primary screen, biochemical, luminescence; methionyl-tRNA synthetase (Trypanosoma brucei brucei); purified T. brucei MetRS, ATP depletion, Kinase-Glo luminescence; inhibition, % at 11.9 µM; hit rate 0.4% among 360,000; AID 624268, 2012;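 active = inhibition above a per-plate cutoff of the control wells' mean inhibition plus 3 SD, cut at about 5.5% in these data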;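 note: 0% = DMSO wells median and 100% = median of wells with control inhibitor compound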
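Assay system: T. brucei methionyl-tRNA synthetase, purified | Medium: HEPES buffer with MgCl2, KCl, DTT, spermine, BSA, pyrophosphatase | Compound: 11.9 µM single point | Incubation: 15 min enzyme-compound preincubation, 2 h reaction, 10 min detection, 25 °C | Measured by: Kinase-Glo luciferase luminescence reporting remaining unconsumed ATP | Measure: % inhibition normalized to control-well medians | Replication: Singlicate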
TbMetRS confirm: T. brucei MetRS inhibitors, confirmation, biochemical, luminescence | hit rate 93% among 1,400 | T. brucei MetRS enzyme, luminescence (ATP depletion) | AID 624412, 2012 | shares compounds with Tb MetRS inh | inhibition, % at 11.9 µM; in the data active = inhibition above about 7%
Jurkat tox: Jurkat T cell cytotoxicity, cytotoxicity control for T. brucei MetRS inhibitor project, luminescence, high throughput; shares compounds with Tb MetRS inh; Jurkat cells viability, ATP luminescence; inhibition, % at 8.3 µM; hit rate 12% among 1,400; AID 624413, 2012; in the data active = inhibition above about 15%;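 note: 0% = vehicle and 100% = reference inhibitor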
TbMetRS FP orth: T. brucei MetRS inhibitors, orthogonal assay for T. brucei MetRS inhibitor project, biochemical, fluorescence polarization; shares compounds with Tb MetRS inh; purified T. brucei MetRS; inhibition, % at 11.9 µM; hit rate 44% among 1,400; AID 651607, 2012; in the data active = inhibition above about 17%;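 note: 0% = vehicle wells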
* hit, by the source's call; ? = inconclusive; . = not tested or not shown. Sampled rows, rich in hits. Any-hit rate of the full collection: about 2.5%.

SMILES	NLRP3 yeast inh	MC4R antagonist	MC4R ag barr	NALP1 yeast inh	A1 inh	Tb MetRS inh	TbMetRS confirm	Jurkat tox	TbMetRS FP orth
COc1ccccc1C(=O)N=Nc1c(O)[nH]c2ccc([N+](=O)[O-])cc12	.	-2.3	-2.3	-1.3	.	-0.3	.	.	.
C=C(Cl)COc1ccc2c(CCCC)cc(=O)oc2c1	32.9	5.2	-0.3	7.2	0.7	-0.3	.	.	.
CSC[C@H]1CN(CCc2ccccc2)C(=O)[C@@H]1CC(=O)Nc1ccc(Br)cc1	.	2.0	5.2	.	.	15.2*	37.2*	6.8	12.3
Cc1ccsc1C(=O)NNC(=O)c1cccc(S(=O)(=O)N2CCCC2)c1	14.1	10.0	-2.3	.	0.6	-0.2	.	.	.
CCc1nnc(N/N=C\c2ccc(OC(C)=O)c(OC)c2)n1N	2.2	-6.8	0.6	-30.1	-0.5	6.6*	4.3	4.0	4.4
CN(C)CCNC(=O)c1cccc(-c2cnc3c(NC=O)cc(-c4cc(F)c(F)c(F)c4)cn23)c1	.	-3.4	8.1	.	.	0.2	.	.	.
COc1ccc2nc(NC(=O)c3ccc4ncsc4c3)sc2c1	13.7	3.9	2.0	20.1	-0.6	-1.1	.	.	.
COc1ccc2c(c1)c(/C=N/Nc1nc3ccccc3[nH]1)c(C)n2C	14.0	10.6	-1.5	21.0	-1.2	7.1*	18.9*	16.1*	18.1*
Cc1cc(Cl)ccc1OCc1nnc2n1CCCCC2	9.3	-3.1	-1.1	7.8	0.8	9.4*	20.2*	0.1	8.5
Cc1csc2c(=O)sc(NC(=O)c3ccco3)nc12	7.2	-2.6	-0.7	.	-1.4	-0.7	.	.	.
O=C(NCc1nc2ccccc2[nH]1)c1ccc(S(=O)(=O)N2CCOCC2)cc1	6.7	-1.2	3.2	-5.4	-2.7	11.8*	21.0*	1.3	3.5
CCO[C@H]1OC(C(=O)NCc2nc3ccccc3[nH]2)=C[C@@H](c2ccc(Br)cc2)[C@@H]1CCCO	12.0	3.6	1.1	.	0.0	37.8*	80.4*	-3.0	56.6*
CCN(CC)CCNC(=O)C(=O)Nc1ccc2c(c1)N(S(=O)(=O)c1cccs1)CCC2	20.8	8.8	-1.4	.	0.8	0.1	.	.	.
CN(C)c1ccc(-c2[nH][nH]c(=O)c2NC(=O)c2ccc3ccccc3n2)cc1	.	.	.	.	.	12.7*	1.2	6.2	1.8
O=C(C1COc2ccccc2O1)N1CCN(Cc2ccc(Br)cc2F)CC1 (stereo not drawn)	32.2	3.2	1.5	12.0	1.7	0.5	.	.	.
O=C(CN1CCSC1=NCc1ccccc1)c1ccc(Cl)c(Cl)c1	31.6	8.4	5.6	46.1*	0.2	60.7*	83.0*	3.4	66.9*
Cc1ccccc1C(=O)N1CCC[C@H]1C(=O)N1CCC[C@H]1C(=O)NCc1ccccn1	.	.	.	.	.	-1.6	.	.	.
Cc1ccc(NC(=O)CSc2nnc(COc3ccccc3F)n2N)cc1S(=O)(=O)N1CCOCC1	.	10.7	-0.2	.	.	-0.5	.	.	.
COc1ccc(N2CCN(C(=O)CCCSc3nc4ccccc4[nH]3)CC2)cc1	11.7	-2.8	-2.2	-1.2	0.3	6.6*	19.7*	4.3	7.1
CN(CCC(=O)Nc1ccc(Cl)cc1)Cc1ccccc1	24.6	10.5	3.4	16.5	0.3	13.8*	30.7*	8.4	15.4
COc1ccc(/C=N/Nc2nc3ccccc3[nH]2)cc1OC	7.6	-6.2	-0.2	-10.9	-0.9	8.5*	11.7*	2.2	31.0*
Cc1ccc(C(=O)N/C(=C\c2cccnc2)c2nc3ccccc3[nH]2)cc1	4.5	9.9	0.6	12.2	0.8	15.5*	35.5*	-3.5	10.8
CC1CCCN(CCCOc2ccc(Br)cc2Cl)C1 (stereo not drawn)	23.9	3.9	3.1	26.5*	-0.4	16.7*	29.7*	22.9*	10.7
CCOC(=O)c1cccc(NC(=O)Cn2c(CC(=O)NC)nc3ccccc32)c1	3.4	4.0	-1.5	-12.4	1.8	79.4*	87.7*	5.5	71.4*
NCCCC(=O)N1c2ccccc2Sc2ccc(Cl)cc21	28.5	-3.0	-1.6	11.4	2.0	-0.6	.	.	.
SMILES	NLRP3 yeast inh	MC4R antagonist	MC4R ag barr	NALP1 yeast inh	A1 inh	Tb MetRS inh	TbMetRS confirm	Jurkat tox	TbMetRS FP orth
CCC(C)Sc1nc2c(cnn2-c2ccc(C)cc2)c(=O)[nH]1 (stereo not drawn)	6.9	-5.1	-1.3	.	-0.5	0.0	.	.	.
CCCCn1c(NS(=O)(=O)c2ccccc2)c(S(=O)(=O)c2ccc(C)cc2)c2nc3ccccc3nc21	.	-14.4	7.0	7.9	?	15.6*	12.2*	1.4	8.6
CCOC(=O)CCc1c(C)c2ccc(OCc3nn[nH]n3)cc2oc1=O	2.6	4.8	-0.7	13.4	-0.3	-0.5	.	.	.
O=C(O)c1ccc(N2CCN(Cc3ccc4c(c3)OCO4)CC2)c([N+](=O)[O-])c1	21.7	14.9	1.2	10.3	0.2	7.0*	15.5*	0.1	8.6
CSc1ncnc2c1ncn2CCCNCc1ccc2c(c1)OCO2	.	6.8	-1.8	.	.	-0.5	.	.	.
Cn1cc(CCC(=O)NC2CC(C)(C)Cc3c2cnn3-c2ccc(F)cc2)cn1 (stereo not drawn)	3.5	-10.7	-1.8	34.4	.	-0.7	.	.	.
COc1ccc(N2CCN(CCCNC(=O)C(=O)c3c(C)[nH]c4ccccc34)CC2)cc1	-5.8	-5.8	1.5	23.5	-0.3	5.9*	18.1*	-1.9	8.1
COc1ccccc1CN1CCc2c([nH]c3ccccc23)C1	2.1	-3.4	0.5	12.3	1.1	15.7*	31.4*	14.9	12.1
COc1ccc(OC)c(C2C(C#N)=C(N)Oc3cc(C)[nH]c(=O)c32)c1 (stereo not drawn)	12.3	6.2	-0.9	18.1	-0.5	13.2*	4.0	-3.9	0.5
COc1ccc([C@H]2C[C@H](n3cc(C4CC4)nn3)[C@@H](O)CN2C(=O)C2CCCCC2)cc1	.	8.1	-0.6	.	.	-0.5	.	.	.
Oc1ccc(/C=N/Nc2ccnc3cc(Cl)ccc23)c(O)c1	19.8	0.3	8.1	.	-0.2	14.4*	21.5*	55.5*	46.5*
CCOc1ccc(CNCCN2CCCC2)cc1	25.8	5.8	1.3	1.3	-1.2	-0.1	.	.	.
